In PMC8721161 (International Journal of Nanomedicine, 2021):

Experiments:
α-glucosidase enzyme = assay: Alpha-glucosidase enzyme inhibition activity; type: biochemical; conditions: concentration not given
Summary of the method: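 Enzyme was 0.02 U/μL α-glucosidase in 0.2 M sodium phosphate buffer, pH 6.8. Enzyme and buffer were preincubated 20 min with test compound in DMSO at 1000, 500, 250, 125 or 62.5 μg/mL. 0.02 M PNPG substrate was added for a further 30 min. The reaction was stopped with 0.2 M Na2CO3. Released p-nitrophenol was read at 405 nm and % inhibition calculated by formula.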

[1] = In vitro dissolution / drug release study; type: physicochemical; conditions: 0.1 M phosphate buffer pH 6.8, 37±0.5 °C, dialysis bag, up to 12 h
Summary of the method: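 Free test compound, its cyclodextrin complex and the complex-loaded chitosan nanoparticles were placed in dialysis bags presoaked overnight. Medium was 100 mL of 0.1 M phosphate buffer, pH 6.8, at 37±0.5 °C. Samples were 0.45 µm filtered and assayed by UV at 388 nm.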

[2] = In vivo pharmacokinetic study, single oral dose, EPL in rabbit plasma by HPLC; parameters: species or system rabbits (Oryctolagus cuniculus)
Summary of the method: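 Non-pregnant adult rabbits (2.5±0.1 kg) in three groups of six got a single oral dose of free compound, complex or nanoparticles. Jugular blood went into EDTA at set times, was spun 12,000 rpm 30 min, and plasma stored −70 °C. Perchloric acid precipitation preceded C18 HPLC (acetonitrile:KH2PO4 60:40, pH 4.0; 388 nm; plasma calibration 0.02–10 μg/mL). Non-compartmental log-linear trapezoidal analysis gave parameters; mean±SD.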

potency against α-glucosidase enzyme inhibition (α-glucosidase enzyme): greater than 70%
cumulative drug release (%) [1]: 20–25%
Cmax ([2]; plasma, po): 4750 ± 3640 ng/mL
AUC ([2]; plasma, po, AUC0-α, single oral dose, mean±SD): 192 ± 165 µg·h/mL
AUC0-α ([2]; single oral dose, mean±SD): 191.5 ± 164.63 µg·h/mL
MRT ([2]; single oral dose, mean±SD): 47.22±3.88 H
T1/2 (elimination half-life) ([2]; single oral dose, mean±SD): 4 H
Compound: CC(/C=C1\SC(=S)N(CC(=O)O)C1=O)=C\c1ccccc1 [EPL, Epalrestat]
